Test results: ChEMBL document CHEMBL3616466, “Pyrazolo[3,4-h]quinolines promising photosensitizing agents in the treatment of cancer” (Eur J Med Chem, 2015)

What was measured:
Assay type in all cases: functional
Jurkat [1] = assay: Photocytotoxicity against human Jurkat cells assessed as growth inhibition at 2.5 J/cm'2 irradiation for 30 mins followed by drug treated for 72 hrs by MTT assay; details: light or radiation study
How it was run: (§1)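 Cells seeded at 5 × 10³ per well and pre-incubated 24 h. Drug dilutions in HBSS (pH 7.2, from DMSO stock) added for 30 min at 37 °C, then UV-A irradiation at the stated dose. Drug solution then replaced with culture medium and plates incubated 72 h. Viability by MTT; GI50 from concentration series.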

Jurkat [2] = assay: Photocytotoxicity against human Jurkat cells assessed as growth inhibition at 1.25 J/cm'2 irradiation for 30 mins followed by drug treated for 72 hrs by MTT assay; details: light or radiation study; how it was run: as §1
HL-60 [3] = assay: Photocytotoxicity against human HL60 cells assessed as growth inhibition at 2.5 J/cm'2 irradiation for 30 mins followed by drug treated for 72 hrs by MTT assay; details: HL-60, light or radiation study; how it was run: as §1
HL-60 [4] = assay: Photocytotoxicity against human HL60 cells assessed as growth inhibition at 1.25 J/cm'2 irradiation for 30 mins followed by drug treated for 72 hrs by MTT assay; details: HL-60, light or radiation study; how it was run: as §1
MCF7 [5] = assay: Photocytotoxicity against human MCF7 cells assessed as growth inhibition at 3.75 J/cm'2 irradiation for 30 mins followed by drug treated for 72 hrs by MTT assay; details: MCF7, light or radiation study; how it was run: as §1
MCF7 [6] = assay: Photocytotoxicity against human MCF7 cells assessed as growth inhibition at 2.5 J/cm'2 irradiation for 30 mins followed by drug treated for 72 hrs by MTT assay; details: MCF7, light or radiation study; how it was run: as §1
A549 [7] = assay: Photocytotoxicity against human A549 cells assessed as growth inhibition at 3.75 J/cm'2 irradiation for 30 mins followed by drug treated for 72 hrs by MTT assay; details: A549, light or radiation study; how it was run: as §1
A549 [8] = assay: Photocytotoxicity against human A549 cells assessed as growth inhibition at 2.5 J/cm'2 irradiation for 30 mins followed by drug treated for 72 hrs by MTT assay; details: A549, light or radiation study; how it was run: as §1
LoVo [9] = assay: Photocytotoxicity against human LoVo cells assessed as growth inhibition at 3.75 J/cm'2 irradiation for 30 mins followed by drug treated for 72 hrs by MTT assay; details: light or radiation study; how it was run: as §1
LoVo [10] = assay: Photocytotoxicity against human LoVo cells assessed as growth inhibition at 2.5 J/cm'2 irradiation for 30 mins followed by drug treated for 72 hrs by MTT assay; details: light or radiation study; how it was run: as §1

Row | Compound | GI50 (Jurkat [1]) [µM] | GI50 (Jurkat [2]) [µM] | GI50 (HL-60 [3]) [µM] | GI50 (HL-60 [4]) [µM] | GI50 (MCF7 [5]) [µM] | GI50 (MCF7 [6]) [µM] | GI50 (A549 [7]) [µM] | GI50 (A549 [8]) [µM] | GI50 (LoVo [9]) [µM] | GI50 (LoVo [10]) [µM]
1 | COc1nc2c(cc1S(=O)(=O)c1ccccc1)CCc1c-2cnn1C | 12.7 | > 20 | 9.79 | > 20 | > 20 | > 20 | > 20 | > 20 | > 20 | > 20
2 | O=c1[nH]c2c(cc1S(=O)(=O)c1ccccc1)CCc1c-2cnn1Cc1ccccc1 | 6.88 | > 20 | 5.06 | > 20 | > 20 | > 20 | > 20 | > 20 | 14.5 | > 20
3 | CCOC(=O)c1cc2c(nc1OC)-c1cnn(-c3ccc(OC)cc3)c1CC2 | 6.43 | 9.93 | 4.69 | 7.71 | > 20 | > 20 | 4.67 | 6.99 | 4.3 | 5.81
4 | COc1ccc(-n2ncc3c2CCc2cc(S(=O)(=O)c4ccccc4)c(=O)n(Cc4ccccc4)c2-3)cc1 | > 20 | > 20 | > 20 | > 20 | > 20 | > 20 | > 20 | > 20 | 4.12 | > 20
5 | Cn1c2c(cc(S(=O)(=O)c3ccccc3)c1=O)CCc1c-2cnn1-c1ccc(Cl)cc1 | 3.01 | > 20 | 2.88 | > 20 | > 20 | > 20 | > 20 | > 20 | 11.1 | > 20
6 | Cn1c2c(cc(S(=O)(=O)c3ccccc3)c1=O)CCc1c-2cnn1-c1ccccc1 | 6.99 | > 20 | > 20 | > 20 | > 20 | > 20 | > 20 | > 20 | > 20 | > 20
7 | Cn1c2c(cc(S(=O)(=O)c3ccccc3)c1=O)CCc1c-2cnn1Cc1ccccc1 | 5.67 | > 20 | 6.79 | > 20 | > 20 | > 20 | > 20 | > 20 | 13 | > 20
8 | O=c1[nH]c2c(cc1S(=O)(=O)c1ccccc1)CCc1c-2cnn1-c1ccccc1Cl | 3.95 | 11.3 | 2.76 |  | 10.4 | 13 | 8.97 | 13.3 | 10.1 | > 20
9 | Cn1c2c(cc(S(=O)(=O)c3ccccc3)c1=O)CCc1c-2cnn1-c1ccccc1Cl | 5.21 | > 20 | 4.82 | 11.5 | 12.6 | > 20 | 13 | > 20 | 13.1 | > 20
10 | COc1ccc(-n2ncc3c2CCc2cc(S(=O)(=O)c4ccccc4)c(=O)n(C)c2-3)cc1 | 6.68 | > 20 | 7.65 | > 20 | > 20 | > 20 | > 20 | > 20 | > 20 | > 20
11 | CCOC(=O)c1cc2c(n(C)c1=O)-c1cnn(-c3ccc(Cl)cc3)c1CC2 | > 20 | > 20 | 7.67 | > 20 | > 20 | > 20 | > 20 | > 20 | > 20 | > 20
12 | CCOC(=O)c1cc2c(nc1OC)-c1cnn(-c3ccc(Cl)cc3)c1CC2 | 1.81 | 4.47 | 1.71 | 5.38 | > 20 | > 20 | 2.3 | 3.68 | 1.13 | 2.79
13 | O=c1ccc2ccc3occc3c2o1 [ANGELICIN] | 1 |  | 1.2 |  | 1.5 | 4.42 |  |  | 1.11 | 4
